Screening results as filed in PubChem.
The list is not random: actives were taken first. Their share in the collection is about 2.3%.
SKN-1 block – blocks SKN-1 activity in C. elegans; 0.49% of 360,000 active; inhibition, % at 21.8 µM; C. elegans VP596 Pgst-4::GFP/RFP ratio, acrylamide-induced, 24 h;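 active = interference check ratio from 0.5 to 1.5 plus GFP to RFP signal ratio inhibition reaching or exceeding a fixed threshold, cut at about 30% in these data, passing the limit was not always enough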
Rpn11 inh – Rpn11 (human) deubiquitinase inhibition. O00487. human 26S proteasome, Ub4-pepOG fluorescence polarization; 20S core pre-blocked with epoxomicin. inhibition, % at 20 µM. 0.59% of 360,000 active;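 active = inhibition at 20 µM, scaled to each plate's controls, above about 33%, limit read from the data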
Target sequence (O00487 whole entry, looked up): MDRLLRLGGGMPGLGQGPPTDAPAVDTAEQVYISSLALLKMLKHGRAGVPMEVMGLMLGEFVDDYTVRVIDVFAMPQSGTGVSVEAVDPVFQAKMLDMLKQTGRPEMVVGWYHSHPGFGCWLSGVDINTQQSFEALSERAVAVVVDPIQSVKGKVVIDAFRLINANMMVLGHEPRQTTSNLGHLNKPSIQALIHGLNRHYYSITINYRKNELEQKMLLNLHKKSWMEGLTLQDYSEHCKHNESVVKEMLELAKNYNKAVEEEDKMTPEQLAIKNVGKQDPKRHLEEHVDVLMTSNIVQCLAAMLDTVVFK
CSN inh – inhibitors of human CSN-mediated cullin deneddylation; Purified CSN, SCF-Nedd8-OG deneddylation, fluorescence polarization; inhibition, % at 12.5 µM; 0.38% of 360,000 active;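 active = pattern-corrected inhibition above about 35%, with an unprinted fluorescence ratio check between 0.5 and 1.5, limit read from the data, passing the limit was not always enough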;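 also: 0% = enzyme with substrate and 100% = substrate without enzyme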
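Assay system: purified human Csn5 enzyme expressed in HEK293T cells; measure: % inhibition; also added: SCFSkp2-Nedd8OG substrate at 10 nM final; technique: fluorescence polarization; times: reaction 90 min, room temperature; medium: Tris buffer pH 7.5, NaCl, DTT, Tween-20, trehalose, ovalbumin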
DNMT1 block – DNMT1 (human) enzyme inhibition; inhibition (reported as % activation of signal), % at 10 µM; 0.83% of 360,000 active; DNMT1 molecular beacon, Hinp1I cleavage, fluorescence; P26358; in the data active = inhibition above about 50%
SUMO1-SIM PPI – modulators of human SUMO1-mediated protein-protein interactions | inhibition, % at 20 µM | AID 602429 | P63165 | SUMO1 binding to a labelled peptide, TR-FRET, 1 h | 0.33% of 360,000 active; in the data active = inhibition above about 37%
Target sequence (P63165 whole entry, looked up): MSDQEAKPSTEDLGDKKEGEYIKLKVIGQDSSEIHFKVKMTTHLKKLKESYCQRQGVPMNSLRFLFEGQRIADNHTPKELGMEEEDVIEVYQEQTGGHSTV
MT1-MMP act inh – inhibitors of human MT1-MMP activation; GFP/RFP ratio change, % at 20 µM; 0.061% of 360,000 active; HT1080 RFP-PRO-GFP cells, GFP/RFP ratio fluorescence, overnight; percent of plate control window, DMSO zero;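 active = GFP/RFP ratio change of at least 30% with cell ATP level not reduced by more than half and red fluorescence within 50% of control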
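Assay system: HT1080 RFP-PRO-GFP cells. Benchmarks: DMSO vehicle wells and RFP-L50D-GFP reporter cell wells. Times: overnight cell settling, then overnight compound exposure, 37 °C, 5% CO2. Compound: 20 µM single dose, 1% DMSO. Read-out basis: GFP/RFP fluorescence ratio.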
Numbers without * were called inactive.

What do the screens show for `CN(C)c1cccc(O)c1`?
SKN-1 block: 47*; Rpn11 inh: 6; CSN inh: 2; DNMT1 block: -2; SUMO1-SIM PPI: 1; MT1-MMP act inh: 6

How did O=C(Cc1cn2ccsc2n1)NCc1ccccc1 do in these assays?
SKN-1 block: 6; Rpn11 inh: 2; CSN inh: 4; DNMT1 block: 0; SUMO1-SIM PPI: 1; MT1-MMP act inh: 2

Results for Cc1cccc(N2CCN(C(=O)CN3C(=O)NC(C)(C4CC4)C3=O)CC2)c1C (stereo unspecified) ?
SKN-1 block: -14; Rpn11 inh: -6; CSN inh: 1; DNMT1 block: 47; SUMO1-SIM PPI: 45*; MT1-MMP act inh: -3

What do the screens show for `CCC(C)(O)c1cnc(CC(C)C)c(=O)n1O` (stereo unspecified)?
SKN-1 block: 15; Rpn11 inh: -19; CSN inh: -2; DNMT1 block: 0; SUMO1-SIM PPI: 3; MT1-MMP act inh: 6

How did Fc1ccccc1/C=C/c1ccc2ccccc2n1 do in these assays?
SKN-1 block: 88*; Rpn11 inh: 1; CSN inh: 0; DNMT1 block: -4; SUMO1-SIM PPI: -13; MT1-MMP act inh: 0

What do the screens show for `Nc1nc(=S)c2ncn([C@@H]3O[C@H](CO)[C@@H](O)[C@H]3O)c2[nH]1`?
SKN-1 block: -7; Rpn11 inh: -4; CSN inh: -3; DNMT1 block: 4; SUMO1-SIM PPI: 2; MT1-MMP act inh: 13

What do the screens show for `O=C(NC1CCCC1)C(c1ccccc1)n1c(-c2cccc3ccccc23)nc2ccccc21` (stereo unspecified)?
SKN-1 block: -1; CSN inh: -1; SUMO1-SIM PPI: -1; MT1-MMP act inh: -9

Results for CCCCOCCCNC(=O)C[C@@H]1C[C@@]2(C(=O)OC)CCCCC=C2N(Cc2ccco2)C1=O ?
SKN-1 block: -1; CSN inh: -1; SUMO1-SIM PPI: -4; MT1-MMP act inh: 6

What do the screens show for `Clc1ccc(OCc2nc(-c3ccncc3)no2)c(Br)c1`?
SKN-1 block: 51*; Rpn11 inh: -2; CSN inh: 3; DNMT1 block: -7; SUMO1-SIM PPI: -2; MT1-MMP act inh: -1

Results for CN(C)c1ccc(O)c2c1CC1CC3[C@@H](N(C)C)C(=O)C(C(N)=O)=C(O)[C@]3(O)C(=O)C1=C2O (stereo partly specified) ?
SKN-1 block: 2; Rpn11 inh: -18; CSN inh: 55; DNMT1 block: 90*; SUMO1-SIM PPI: 23; MT1-MMP act inh: -9

What do the screens show for `CCC(C)NC(=O)CN1C(=O)c2cccc3cccc1c23` (stereo unspecified)?
SKN-1 block: 12; Rpn11 inh: -7; CSN inh: 3; DNMT1 block: -2; SUMO1-SIM PPI: -13; MT1-MMP act inh: 0

How did COc1ccc(OCC(=O)N/N=C/c2cccn2-c2cccc(C(=O)O)c2)cc1 do in these assays?
SKN-1 block: 8; Rpn11 inh: 3; CSN inh: 22; DNMT1 block: 53*; SUMO1-SIM PPI: 13; MT1-MMP act inh: 0

Results for CN(Cc1cnn(-c2ccccc2)c1)C(=O)c1ccc(S(=O)(=O)NCc2ccco2)cc1 ?
SKN-1 block: 1; Rpn11 inh: 6; CSN inh: 45*; DNMT1 block: -4; SUMO1-SIM PPI: 0; MT1-MMP act inh: 2

Results for O=C(Nc1ccc2oc(=O)ccc2c1)c1ccc(-c2ccccc2[N+](=O)[O-])o1 ?
SKN-1 block: -1; Rpn11 inh: 4; CSN inh: 3; DNMT1 block: -2; SUMO1-SIM PPI: 57*; MT1-MMP act inh: -1

What do the screens show for `CN(C)C(=O)c1cccc(-c2cnc3c(NC=O)cc(-c4ccc(N(C)C)cc4)cn23)c1`?
SKN-1 block: 36*; Rpn11 inh: 39; CSN inh: 7; DNMT1 block: -5; SUMO1-SIM PPI: -16; MT1-MMP act inh: -57

Results for CCC(C)CN1C(=O)CN(S(C)(=O)=O)CC1(C)C(=O)NC(C)C (stereo unspecified) ?
SKN-1 block: 11; CSN inh: -2; SUMO1-SIM PPI: 2; MT1-MMP act inh: 12

How did CCC(CC)c1nnc(NC(=O)c2cc([N+](=O)[O-])ccc2N2CCCCC2)s1 do in these assays?
SKN-1 block: 5; Rpn11 inh: 4; CSN inh: 47*; DNMT1 block: -1; SUMO1-SIM PPI: -13; MT1-MMP act inh: -1
